# Published values from different studies.
# Protocols differ between the studies behind these lines. pKi: −log10 of the molar value.
# OPRK1: Kappa-type opioid receptor (OPRK1, Homo sapiens, UniProt P41145)
# SIGMAR1: Sigma non-opioid intracellular receptor 1 (SIGMAR1, Homo sapiens, UniProt Q99720)
# SLC10A1: Hepatic sodium/bile acid cotransporter (SLC10A1, Homo sapiens, UniProt Q14973)
# HTR2A: 5-hydroxytryptamine receptor 2A (HTR2A, Homo sapiens, UniProt P28223)
# HRH4: Histamine H4 receptor (HRH4, Homo sapiens, UniProt Q9H3N8)
# CNR1: Cannabinoid receptor 1 (CNR1, Homo sapiens, UniProt P21554)
# PPO3: PPO3 (Agaricus bisporus, UniProt C7FF04)
# SPHK1: Sphingosine kinase 1 (SPHK1, Homo sapiens, UniProt Q9NYA1)
SMILES,target,observed,mode,technique,setting,pKi
CNC(=O)[C@@]12C[C@@H]1[C@@H](n1cnc3c(NC)nc(C#Cc4ccc(Br)s4)nc31)[C@H](O)[C@@H]2O,OPRK1,cell-free assay,,,,< 5.00
CCCn1nc(C(=O)N2CCCCC2)c2c1CCC(N1CCC(c3ccncc3)CC1)C2 (stereo not shown),SIGMAR1,ligand displacement,,radioligand,,< 5.00
CNC(=O)[C@@]12C[C@@H]1[C@@H](n1cnc3c(NC)nc(C#Cc4ccc(Cl)s4)nc31)[C@H](O)[C@@H]2O,OPRK1,cell-free assay,,,,< 5.00
COc1cc2c(cc1OC)CN(CCCCn1ccc3c(OC)cccc31)C2,SIGMAR1,ligand displacement,,radioligand,cell membranes,6.83
CNC(=O)[C@@]12C[C@@H]1[C@@H](n1cnc3c(NC4CC4c4ccccc4)nc(C#Cc4ccccc4)nc31)[C@H](O)[C@@H]2O (mixture of isomers),OPRK1,cell-free assay,,,,< 5.00
CC(C)C(=O)Nc1ccc([N+](=O)[O-])c(C(F)(F)F)c1,SLC10A1,transporter uptake,inhibitor,,,3.95
O[C@H]1[C@H](n2cnc3c(NC(C4CCCCC4)C4CCCCC4)nc(Cl)nc32)[C@H]2C[C@@]2(CF)[C@H]1O,HTR2A,ligand displacement,,radioligand,,5.15
CCCn1nc(C(=O)N2CCCCC2)c2c1CCC(NCCCN1CCCC1=O)C2 (stereo not shown),SIGMAR1,ligand displacement,,radioligand,,< 5.00
CCCCN1CCC(COC(=O)c2ccc(N)c(OCF)c2)CC1,HRH4,cell-free assay,,radioligand,,< 5.00
CC[C@H](C)[C@H](NC(=O)[C@H](CCC(=O)O)NC(=O)[C@H](CC(=O)O)NC(=O)CNC(=O)[C@H](CC(C)C)NC(=O)[C@H](CCCNC(=N)N)NC(=O)[C@H](CCC(N)=O)NC(=O)[C@H](CC(C)C)NC(=O)[C@H](CO)NC(=O)[C@H](CCC(N)=O)NC(=O)[C@@H](NC(=O)[C@H](CC(C)C)NC(=O)[C@H](Cc1c[nH]c2ccccc12)NC(=O)[C@@H](NC(=O)[C@H](CCC(=O)O)NC(=O)[C@@H]1CCCN1C(=O)[C@H](CCCNC(=N)N)NC(C)=O)[C@@H](C)CC)[C@@H](C)O)C(=O)N[C@@H](CC(N)=O)C(=O)N[C@@H](C)C(=O)N[C@@H](Cc1ccc(O)cc1)C(=O)N[C@@H](Cc1ccc(O)cc1)C(=O)N[C@@H](C)C(=O)N[C@@H](CCCNC(=N)N)C(N)=O,"Bcl-2-like protein 1 (BCL2L1, Homo sapiens, UniProt Q07817)",ligand displacement,,FP,,~5.68
CCOC(=O)[C@](CC)(CCCS(=O)(=O)CCOCCOCCNC(=O)OC(C)(C)C)NC(=O)c1ccc(C2CC2)c(Cc2ccc(F)cc2)n1,CNR1,ligand displacement,,radioligand,cell membranes,6.72
CCCn1nc(C(=O)N2CCCCC2)c2c1CCC(NCCc1ccncc1)C2 (stereo not shown),SIGMAR1,ligand displacement,,radioligand,,< 5.00
CC1Cc2ccccc2N1C(=O)NCCCCN(C)[C@@H]1Cc2cccc3[nH]c(=O)n(c23)C1 (mixture of isomers),HTR2A,ligand displacement,,radioligand,,5.51
Cc1ccc(C(C)C)cc1NC(=O)COC(=O)/C=C/c1ccccc1,PPO3,enzyme activity,inhibitor,,,6.08
Nc1nc(N)c(N=Nc2ccccc2[N+](=O)[O-])c(N)n1,PPO3,enzyme activity,inhibitor,,,5.25
O[C@@H]1[C@H](O)[C@@H]2C[C@@H]2[C@H]1n1cnc2c(NCCc3ccccc3)nc(C#Cc3ccccc3Cl)nc21,OPRK1,cell-free assay,,,,< 5.00
CCCn1nc(C(=O)N2CCCCC2)c2c1CCC(NCCCNC)C2 (stereo not shown),SIGMAR1,ligand displacement,,radioligand,,< 5.00
O=C(c1cccc(/N=N/c2cccc(OCCCN3CCCCC3)c2)c1)N1CCCC1,HRH4,ligand displacement,,radioligand,,< 5.00
Nc1nc(N)c(N=Nc2ccc([N+](=O)[O-])cc2)c(Cl)n1,PPO3,enzyme activity,inhibitor,,,5.18
Cn1cc(-c2ccncc2)c(-c2ccc(OCc3ccc4ccccc4n3)cc2)n1,"Vesicular acetylcholine transporter (SLC18A3, Homo sapiens, UniProt Q16572)",ligand displacement,,radioligand,,< 6.00
CS(=O)(=O)CCNCc1ccc(-c2ccc3ncnc(Nc4ccc(OCc5cccc(F)c5)c(Cl)c4)c3c2)o1,SLC10A1,transporter uptake,inhibitor,,,3.55
Cc1nc2n(c(=O)c1CCNCCc1c[nH]c3cc(F)ccc13)CCCC2,HTR2A,ligand displacement,,radioligand,cell membranes,5.71
CNC(=O)[C@@]12C[C@@H]1[C@@H](n1cnc3c(NCc4cccc(Cl)c4)nc(C#Cc4ccccc4)nc31)[C@H](O)[C@@H]2O,OPRK1,cell-free assay,,,,< 5.00
Nc1nc(N)c(N=Nc2ccccc2[N+](=O)[O-])c(Cl)n1,PPO3,enzyme activity,inhibitor,,,5.44
Cc1nc2n(c(=O)c1CCN1CCCCC1)CCCC2,HTR2A,ligand displacement,,radioligand,cell membranes,~5.30
OCCCN1CC[C@@H]2C[C@H]1c1cc(-c3ccc(C(F)(F)F)cc3)ccc12,HRH4,ligand displacement,,radioligand,,5.26
O=C1NC(c2ccccc2)(c2ccccc2)C(=O)N1CCCN1CCCCC1,HRH4,ligand displacement,,radioligand,cell membranes,< 5.00
CCCC[C@H](NC(=O)[C@H](C)c1c(C)[nH]c2ccc(O)cc12)c1ncc(-c2cc3ccccc3nc2OC)[nH]1,CNR1,cell-free assay,,,,5.14
Nc1nc(N)c(N=Nc2ccc([N+](=O)[O-])cc2)c(N)n1,PPO3,enzyme activity,inhibitor,,,5.34
CCCn1nc(C(=O)N2CCCCC2)c2c1CCC(N(C)Cc1ccc(F)cc1)C2 (stereo not shown),SIGMAR1,ligand displacement,,radioligand,,< 5.00
CNC(=O)[C@@]12C[C@@H]1[C@@H](n1cnc3c(NCc4cccc(Cl)c4)nc(C#Cc4ccccc4Cl)nc31)[C@H](O)[C@@H]2O,OPRK1,cell-free assay,,,,< 5.00
[H]/N=C(\N)N1CCC[C@H]1c1nc(-c2ccc(OCC=Cc3ccc(C(F)(F)F)cc3)c(C(F)(F)F)c2)no1,SPHK1,enzyme activity,inhibitor,,,4.92
CNc1nc(C#Cc2ccccc2)nc2c1ncn2[C@H]1[C@H](O)[C@H](O)[C@@H]2C[C@@H]21,OPRK1,cell-free assay,,,,< 5.00
N=C(N)N1CCC[C@H]1c1nc(-c2ccc(CCc3ccc(C(F)(F)F)cc3)c(C(F)(F)F)c2)no1,SPHK1,enzyme activity,inhibitor,,,5.05
O[C@@H]1[C@H](O)[C@@H]2C[C@@H]2[C@H]1n1cnc2c(NCc3cccc(Cl)c3)nc(C#Cc3ccc(F)c(F)c3)nc21,OPRK1,cell-free assay,,,,< 5.00
CC(=O)Nc1ccc(N=Nc2c(N)nc(N)nc2Cl)cc1,PPO3,enzyme activity,inhibitor,,,5.11
CCCn1nc(C(=O)N2CCCCC2)c2c1CCC(NCc1ccc(S(N)(=O)=O)cc1)C2 (stereo not shown),SIGMAR1,ligand displacement,,radioligand,,< 5.00
Cc1nc[nH]c(=O)c1CCN1CCC(c2noc3cc(F)ccc23)CC1,HTR2A,ligand displacement,,radioligand,cell membranes,8.73
Cc1ccc(CN(C)CC(=O)N2CCCN(Cc3ccc(Cl)cc3)CC2)c(Cl)c1,OPRK1,cell-free assay,,,,5.12
COc1ccccc1N1CCN(C/C=C/CNC(=O)c2cc3cc(OCCOCCF)ccc3[nH]2)CC1,SIGMAR1,cell-free assay,,,,< 5.00
